The text below walks through data of ChEMBL document CHEMBL1153135, “Reaction of naphthoquinones with substituted nitromethanes. Facile synthesis and antifungal activity of naphtho[2,3-d]isoxazole-4,9-diones” (2010).

Structures are written as SMILES. Converted amounts (≈) assume the structure as drawn.

Holding throughout (assay type): functional
In experiment [1] the test system is Candida parapsilosis. Description: Antifungal activity against Candida parapsilosis PYCC 2545 after 48 hrs. As to conditions: Lodderomyces parapsilosis, PYCC 2545, 48 h. The method, boiled down: (§1)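 Broth microdilution after modified CLSI M27-A in SG minimal medium (yeast nitrogen base without amino acids, 2% glucose). Compounds dissolved in DMSO (1 mg/mL), diluted 10-fold in SG, then 30 final concentrations from 97.5 to 0.0025 µg/mL. About 5 × 10³ cells/well, in triplicate. Incubated at 30 °C for 48 h, OD 655 nm read as % of DMSO control; MIC50 by probit analysis of mean values.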

The subject of experiment [2] is Candida albicans. The experiment can be described thus: Antifungal activity against Candida albicans ATCC 90028 after 48 hrs. As to conditions: ATCC 90028, 48 h. The method, boiled down: as §1
Experiment [3] concerns Candida parapsilosis. Description: Antifungal activity against Candida parapsilosis ATCC 22019 after 48 hrs. As to conditions: Lodderomyces parapsilosis, ATCC 22019, 48 h. The procedure, abridged:
as §1

For experiment [4], the system named is Candida albicans. The experiment can be described thus: Antifungal activity against Candida albicans PYCC 3436 after 48 hrs. To be noted: PYCC 3436, 48 h. The method, boiled down: as §1
In experiment [5] the test system is Pichia kudriavzevii. Description: Antifungal activity against Candida krusei PYCC 3341 after 48 hrs. As to conditions: PYCC 3341, 48 h. The method, boiled down:
as §1

In experiment [6] the test system is Nakaseomyces glabratus. Description: Antifungal activity against Candida glabrata PYCC 2418 after 48 hrs. To be noted: PYCC 2418, 48 h. The procedure, abridged: as §1

What is called MIC50 is the lowest concentration that inhibits either 50% of growth or 50% of the strains tested, depending on the study. A lower MIC50 goes with greater potency.

For the compound `CCOC1=C(Cl)C(=O)c2ccccc2C1=O`, the MIC50 in experiment [1] amounted to 48.3 µM (≈ 11.4 µg/mL); in experiment [2], 202 µM (≈ 47.9 µg/mL); in experiment [3], 40.4 µM (≈ 9.56 µg/mL); in experiment [4], 9.5 µM (≈ 2.25 µg/mL); in experiment [5] it was 3.9 µM (≈ 0.923 µg/mL); in experiment [6], 3.8 µM (≈ 0.899 µg/mL).
Consider `COC1=C(Cl)C(=O)c2ccccc2C1=O`, for which the MIC50 in experiment [1] is 5.3 µM (≈ 1.18 µg/mL); in experiment [2], 73.9 µM (≈ 16.5 µg/mL); in experiment [3], 4.7 µM (≈ 1.05 µg/mL); in experiment [4] it was 10.4 µM (≈ 2.32 µg/mL); in experiment [5] it was 4.6 µM (≈ 1.02 µg/mL); in experiment [6] it was 16.7 µM (≈ 3.72 µg/mL).
Regarding `CCOC(=O)CC1=C(Br)C(=O)c2ccccc2C1=O`, the MIC50 worked out at 1.1 µM (≈ 0.355 µg/mL) in experiment [1]; 4.5 µM (≈ 1.45 µg/mL) in experiment [2]; 3.2 µM (≈ 1.03 µg/mL) in experiment [3]; 0.9 µM (≈ 0.291 µg/mL) in experiment [4]; 12 µM (≈ 3.88 µg/mL) in experiment [6].
For `O=C1c2ccccc2C(=O)c2c(S(=O)(=O)c3ccccc3)noc21`, the MIC50 in experiment [1] is 1.6 µM (≈ 0.543 µg/mL); in experiment [2], 56.7 µM (≈ 19.2 µg/mL); in experiment [3], 6.1 µM (≈ 2.07 µg/mL); in experiment [4] it was 2.5 µM (≈ 0.848 µg/mL); in experiment [5] it was 9.7 µM (≈ 3.29 µg/mL); in experiment [6], 1.5 µM (≈ 0.509 µg/mL).
As to `CCOC(=O)c1noc2c1C(=O)c1ccccc1C2=O`, the MIC50 in experiment [1] amounted to 0.6 µM (≈ 0.163 µg/mL); in experiment [2], 11.5 µM (≈ 3.12 µg/mL); in experiment [3] it was 1.7 µM (≈ 0.461 µg/mL); in experiment [4], 1.8 µM (≈ 0.488 µg/mL); in experiment [5], 2.3 µM (≈ 0.624 µg/mL); in experiment [6], 0.6 µM (≈ 0.163 µg/mL).
Take `O=C(c1ccccc1)c1noc2c1C(=O)c1ccccc1C2=O`: the MIC50 was 13.2 µM (≈ 4 µg/mL) in experiment [1]; 71.2 µM (≈ 21.6 µg/mL) in experiment [2]; 3.3 µM (≈ 1 µg/mL) in experiment [3]; 1.6 µM (≈ 0.485 µg/mL) in experiment [4]; 21.2 µM (≈ 6.43 µg/mL) in experiment [5]; 47.6 µM (≈ 14.4 µg/mL) in experiment [6].
With `COC(=O)c1noc2c1C(=O)c1ccccc1C2=O`, the MIC50 in experiment [1] was 1.3 µM (≈ 0.334 µg/mL); in experiment [2], 12.2 µM (≈ 3.14 µg/mL); in experiment [3] it was 1.8 µM (≈ 0.463 µg/mL); in experiment [4], 0.7 µM (≈ 0.18 µg/mL); in experiment [5], 2.4 µM (≈ 0.617 µg/mL); in experiment [6], 2.6 µM (≈ 0.669 µg/mL).
With `C[C@@H]1[C@H](O)[C@@H](C)/C=C/C=C/C=C/C=C/C=C/C=C/C=C/[C@H](O[C@@H]2O[C@H](C)[C@@H](O)[C@H](N)[C@@H]2O)C[C@@H]2O[C@](O)(C[C@@H](O)C[C@@H](O)[C@H](O)CC[C@@H](O)C[C@@H](O)CC(=O)O[C@H]1C)C[C@H](O)[C@H]2C(=O)O` [AMPHOTERICIN B], the MIC50 came out at 0.5 µM (≈ 0.462 µg/mL) in experiment [1]; 1.2 µM (≈ 1.11 µg/mL) in experiment [2]; 0.5 µM (≈ 0.462 µg/mL) in experiment [3]; 0.5 µM (≈ 0.462 µg/mL) in experiment [4]; 1 µM (≈ 0.924 µg/mL) in experiment [5]; 0.4 µM (≈ 0.37 µg/mL) in experiment [6].
